Rows were chosen to be rich in hits. Some 1.8% of all compounds tested hit in one or more screens of this group.
NTR1 ag – agonists of human neurotensin receptor NTR1 | P30989 | NTR1-U2OS beta-arrestin-GFP spot imaging, agonist mode | activation, % at 20 µM | 0.17% of 330,000 active;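 active = activation at or above 40% of the spot to cytoplasm intensity ratio, with at least 20 cells analyzed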
MC4R barr agon – activates human MC4R beta-arrestin recruitment; 0.98% of 360,000 active; U2OS MC4R beta-arrestin complementation, luminescence; percent of melanotan II response, DMSO zero; activation, % at 8.9 µM; P32245; AID 540308;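 active = activation above a per-plate cutoff, the mean activation of sample wells on that plate plus 3 SD, cut at about 8% in these data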
Target sequence (P32245 whole entry, looked up): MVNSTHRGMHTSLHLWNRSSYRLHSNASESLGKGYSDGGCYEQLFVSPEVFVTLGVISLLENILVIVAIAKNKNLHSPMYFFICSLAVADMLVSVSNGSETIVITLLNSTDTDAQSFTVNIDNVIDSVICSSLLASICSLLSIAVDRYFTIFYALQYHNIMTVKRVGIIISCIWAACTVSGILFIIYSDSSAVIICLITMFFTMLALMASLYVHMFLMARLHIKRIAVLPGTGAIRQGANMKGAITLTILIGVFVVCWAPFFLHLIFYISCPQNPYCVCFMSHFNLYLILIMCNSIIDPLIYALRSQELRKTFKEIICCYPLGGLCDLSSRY
AI-2 QS mod – modulators of Vibrio harveyi AI-2 quorum sensing system | Vibrio harveyi JMH597 AI-2 luminescence/OD600 ratio, 9 h; active compounds read low; strain lacks LuxN and CqsS sensors; 0 = neutral-control median | activity change, % at 7.5 µM | 0.4% of 300,000 active | AID 2094; in the data active = activity change below about -75%, passing the limit was not always enough;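 note: luminescence divided by OD600 gain over 9 h not by final OD600 alone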
MC4R antag cAMP – human MC4R antagonism in cAMP assay; AID 540295; MC4R-expressing cells, MTII-stimulated cAMP, LANCE TR-FRET; inhibition, % at 6.5 µM; 0.48% of 360,000 active;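 active = inhibition above its plate's cutoff, the mean of tested wells on that plate plus 3 SD, cut at about 29% in these data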
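system = U2OS cells with stable human MC4R expression | also added = Melanotan II challenge after compound preincubation | dosing = one concentration, 6.5 µM nominal | incubation = compound 30 min, challenge 1 h, detection 1 h | measured by = TR-FRET with Eu-cAMP and labeled anti-cAMP, 671 nm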
MC4R barr ag – human MC4R beta-arrestin agonism confirmation. shares compounds with MC4R barr agon. 31% of 2,400 active. U2OS MC4R beta-arrestin recruitment, luminescence; scaled DMSO 0%, Melanotan II 100%. activation, % at 8.9 µM;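 active = mean activation across replicates above the hit cutoff set in the earlier primary screen, cut at about 8% in these data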
MOR DOR agonist – OPRM1-OPRD1 heterodimer agonism counter-screen. shares compounds with MC4R barr agon. U2OS PathHunter beta-arrestin, beta-gal luminescence; percent of deltorphin B response, DMSO zero. activation, % at 9.2 µM. 5.8% of 2,400 active. AID 602194;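 active = mean activation across replicates exceeds the hit threshold derived in the earlier primary screen, cut at about 18% in these data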
Large screens that a line does not name were inactive (follow-up assays come after a bar, where shown).

COc1cccc2sc(N(CCN(C)C)C(=O)/C=C/c3cccs3)nc12	none
Cc1cc(S(=O)(=O)N2CCOCC2)ccc1OCC(=O)Nc1ccc(F)cc1F	none
COc1cccc(-c2cnc3c(NC=O)cc(-c4cccc(C(=O)N(C)C)c4)cn23)c1	MC4R barr agon 31 (no result: NTR1 ag, AI-2 QS mod) | MC4R barr ag 21 | MOR DOR agonist inactive
O=C(Nc1ccc(F)cc1)Nc1sccc1-c1nc2ccccc2s1	MC4R barr agon 25 | MC4R barr ag 10 | MOR DOR agonist inactive
CC(=O)Nc1cc(-c2cccc(F)c2)cn2c(-c3ccc(F)cc3)cnc12	MC4R barr agon 40 (no result: NTR1 ag, AI-2 QS mod) | MC4R barr ag 64 | MOR DOR agonist inactive
COc1ccc([C@H]2C[C@@H](O)[C@H](n3cc(-c4ccc(F)cc4)nn3)CN2CC2CCCCC2)cc1	MC4R barr agon 14.1 (no result: NTR1 ag, AI-2 QS mod) | MC4R barr ag inactive | MOR DOR agonist inactive
CN(C)CCN(C(=O)/C=C/c1cccs1)c1nc2c(F)cc(F)cc2s1	MC4R barr agon 21 | MC4R barr ag inactive | MOR DOR agonist inactive
CCn1c(C)nnc1SCC(=O)Nc1cccc(Cl)c1	none
Cn1c(N)c(N2CCCCC2)c(=O)n(CC(=O)Nc2cccc(C#N)c2)c1=O	none (no result: AI-2 QS mod)
CC(=O)N1CCN(S(=O)(=O)c2cccc(C(=O)OCC(=O)N(CCC#N)c3ccc(F)cc3)c2)CC1	none (no result: AI-2 QS mod)
Cc1[nH]c2ccccc2c1/C=N/Nc1nc(Nc2ccccc2)nc(N2CCOCC2)n1	none
COc1ccc(C(=O)Nc2ccccc2-c2nnn(CC(=O)NCc3ccco3)n2)cc1	MC4R barr agon 10.8 | MC4R barr ag 10.1 | MOR DOR agonist inactive
Cc1csc(NC(=O)CSc2nc3sc(C)c(C)c3c(=O)[nH]2)n1	none
Nc1nonc1-n1nnc(C(=O)N/N=C/c2ccc(OCc3ccc(F)cc3)cc2)c1COc1ccccc1	MC4R barr agon 19 | MC4R barr ag inactive | MOR DOR agonist inactive
CC1=CC2=NC(=O)/C(=C\c3cccn3CCOc3cc(C)ccc3C)C(=N)N2O1	MC4R barr agon 14 | MC4R barr ag inactive | MOR DOR agonist inactive
COc1ccc(N2CCN(S(=O)(=O)c3cccc(C(F)(F)F)c3)CC2)cc1	none
Cc1cc(C)nc(Nc2nc(C(N)Cc3ccc(Cl)cc3)cs2)n1 (stereo not given)	MC4R barr agon 9.8 (no result: NTR1 ag, AI-2 QS mod) | MC4R barr ag 27.8 | MOR DOR agonist inactive
CCC(=O)Nc1sc(C(=O)Nc2ccccc2OC)c(C)c1C(=O)OC	MC4R barr agon 10.8 | MC4R barr ag inactive | MOR DOR agonist inactive
CS(=O)(=O)N1CCN(c2ccc(NC(=O)c3ccc(-c4ccc(Cl)cc4)o3)cc2)CC1	MC4R barr agon 12.0 | MC4R barr ag inactive | MOR DOR agonist inactive
CCCCCCCC[n+]1cccc(C(=O)N(CC)CC)c1	none
CCOc1ccc(-n2c(SCC(=O)Nc3ccc(Br)cc3)nc3n[nH]c(C)c3c2=N)cc1	MC4R barr agon 16.6 | MC4R barr ag inactive | MOR DOR agonist inactive
CCCN(CCC)Cc1c(C(=O)N/N=C/c2ccc(C)o2)nnn1-c1nonc1N	MC4R barr agon 13 | MC4R barr ag inactive | MOR DOR agonist inactive
COc1ccc(CCNC(=O)CN2C(=O)COc3ccc(S(=O)(=O)N4CCCC4)cc32)c(OC)c1	none (no result: AI-2 QS mod)
O=C(N/N=C/c1ccccc1)c1ccc(OCc2ccccc2)cc1	MC4R barr agon 12 | MC4R barr ag inactive | MOR DOR agonist inactive
Cc1sc(NC(=O)C2CSC3(C)CCC(=O)N23)nc1-c1ccc(F)cc1 (stereo not given)	none
O=c1cc(-c2ccccc2)oc2ccc3ccccc3c12	MC4R barr agon 10.0 (no result: NTR1 ag, AI-2 QS mod) | MC4R barr ag 9.5 | MOR DOR agonist inactive
Cc1ccc(-c2c(C)c(-c3ccc(F)cc3)nc(N)c2C#N)o1	MC4R barr agon 13 | MC4R barr ag inactive | MOR DOR agonist inactive
O=C(CCCCCn1c(=S)[nH]c2ccc(N3CCOCC3)cc2c1=O)NCc1ccccc1Cl	none
COC(=O)c1ccc(C)c(NC(=O)CN2C(=O)c3ccccc3S2(=O)=O)c1	none
